Source: ChEMBL document CHEMBL1148432, “PDE2 inhibition by the PI3 kinase inhibitor LY294002 and analogues” (Bioorg Med Chem Lett, 2004)

Each compound was assayed against T1, cGMP-dependent 3',5'-cyclic phosphodiesterase (Homo sapiens, UniProt O00408) (assay: Inhibition of human platelet phosphodiesterase 2).
Outline: (§1)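 PDE2 was purified from human platelet lysate by anion-exchange chromatography. The enzyme was premixed in HEPES buffer with cGMP and inhibitor or DMSO for 90 s at 37 °C, then started with cAMP substrate. The reaction was stopped after 5 min by heating at 100 °C for 3 min. AMP was measured by reverse-phase HPLC at 254 nm against standards and expressed as % of DMSO control (mean ± SE, n ≥ 3).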

T1 sequence (O00408 whole entry): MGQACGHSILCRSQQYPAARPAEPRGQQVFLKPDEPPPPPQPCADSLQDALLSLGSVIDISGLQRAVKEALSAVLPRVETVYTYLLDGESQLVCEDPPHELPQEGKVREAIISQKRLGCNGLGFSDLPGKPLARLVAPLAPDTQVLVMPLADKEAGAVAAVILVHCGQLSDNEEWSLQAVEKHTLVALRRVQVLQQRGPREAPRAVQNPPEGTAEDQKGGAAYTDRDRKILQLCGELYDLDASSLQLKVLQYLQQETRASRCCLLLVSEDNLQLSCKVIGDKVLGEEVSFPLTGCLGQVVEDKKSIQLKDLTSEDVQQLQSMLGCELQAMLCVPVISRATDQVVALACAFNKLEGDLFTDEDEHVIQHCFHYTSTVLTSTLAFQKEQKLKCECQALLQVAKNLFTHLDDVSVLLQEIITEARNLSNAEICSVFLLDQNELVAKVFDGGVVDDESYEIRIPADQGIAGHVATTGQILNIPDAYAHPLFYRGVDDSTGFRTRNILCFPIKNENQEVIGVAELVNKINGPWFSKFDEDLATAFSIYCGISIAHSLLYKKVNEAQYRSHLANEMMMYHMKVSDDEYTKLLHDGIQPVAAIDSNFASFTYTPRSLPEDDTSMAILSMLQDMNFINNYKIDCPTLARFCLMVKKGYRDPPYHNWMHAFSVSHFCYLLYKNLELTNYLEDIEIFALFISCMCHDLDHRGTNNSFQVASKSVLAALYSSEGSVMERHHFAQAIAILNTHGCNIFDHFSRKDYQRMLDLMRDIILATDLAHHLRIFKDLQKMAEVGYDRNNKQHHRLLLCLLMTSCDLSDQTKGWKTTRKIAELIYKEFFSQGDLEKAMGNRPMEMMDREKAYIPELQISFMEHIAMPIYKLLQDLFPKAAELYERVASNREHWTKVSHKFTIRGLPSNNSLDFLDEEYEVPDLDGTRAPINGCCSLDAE

Row | IC50 [µM] | Compound
1 | 6 | O=c1cc(N2CCOCC2)oc2c(C#Cc3ccccc3)cccc12
2 | 40 | O=c1cc(N2CCOCC2)oc2c(-c3ccccc3)cccc12 [LY-294002]

The remaining lines, values behind:

Row | Compound | IC50 [µM]
3 | CCCCCC[C@@H]([C@@H](C)O)n1cnc2c(N)ncnc21 [EHNA] | 5
4 | COc1cc(-c2cccc(Cl)c2)c2oc(N3CCOCC3)cc(=O)c2c1 | 9

Each compound was assayed against Phosphodiesterase 3 (Homo sapiens, UniProt Q14432+Q13370) (assay: Inhibition of human platelet phosphodiesterase 3).
Outline: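 PDE3 was separated from PDE2 in human platelet lysate by anion-exchange chromatography. It was assayed under conditions optimal for that isozyme, with the AMP product quantified by reverse-phase HPLC.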

Row | IC50 [µM] | Compound
5 | 100 | O=c1cc(N2CCOCC2)oc2c(-c3ccccc3)cccc12 [LY-294002]

These compounds were tested against T1, cGMP-dependent 3',5'-cyclic phosphodiesterase (assay: Inhibitory activity against human platelet phosphodiesterase 2 at 50 uM expressed as percent basal value).
Outline: as §1

Row | Remaining activity (% of control) [%] | Compound
6 | 43 | O=c1cc(N2CCOCC2)oc2c(CCc3ccccc3)cccc12
7 | 78 | COc1cc(-c2ccccc2Cl)c2oc(N3CCOCC3)cc(=O)c2c1
8 | 31 | Cc1c(-c2ccccc2)ccc2c(=O)cc(N3CCOCC3)oc12
9 | 69 | O=c1cc(N2CCOCC2)oc2c(-c3ccccc3)cc(O)cc12
10 | 93 | O=c1cc(N2CCOCC2)oc2c(C#Cc3ccccc3)cccc12
11 | 43 | O=c1cc(N2CCOCC2)oc2c(-c3ccccc3C(F)(F)F)cccc12
12 | 40 | O=c1cc(N2CCOCC2)oc2c(OCc3ccccc3)cccc12
13 | 47 | Cc1ccccc1-c1cccc2c(=O)cc(N3CCOCC3)oc12
14 | 43 | O=c1cc(N2CCOCC2)oc2c(-c3ccc(F)cc3)cccc12
15 | 62 | O=c1cc(N2CCOCC2)oc2c(-c3ccccc3Cl)cccc12
16 | 60 | Cc1cc(-c2ccccc2)c2oc(N3CCOCC3)cc(=O)c2c1
17 | 47 | COc1ccccc1-c1cccc2c(=O)cc(N3CCOCC3)oc12
18 | 54 | O=c1cc(N2CCOCC2)oc2c(-c3ccccc3)cccc12 [LY-294002]

The remaining lines, values behind:

Row | Compound | Remaining activity (% of control) [%]
19 | CCc1cc(-c2ccccc2)c2oc(N3CCOCC3)cc(=O)c2c1 | 47
20 | COc1cc(-c2ccccc2)c2oc(N3CCOCC3)cc(=O)c2c1 | 75
21 | O=c1cc(N2CCOCC2)oc2cc(OCc3cccnc3)ccc12 | 22
22 | O=c1cc(N2CCOCC2)oc2cc(-c3ccccc3)ccc12 | 9
23 | O=c1cc(N2CCOCC2)oc2c(O)cccc12 | 19
24 | Cc1c(OCc2ccccc2)ccc2c(=O)cc(N3CCOCC3)oc12 | 38
25 | Cc1c(C#Cc2ccccc2)ccc2c(=O)cc(N3CCOCC3)oc12 | 44
26 | O=c1cc(N2CCOCC2)oc2c(OCc3cccnc3)cccc12 | 35
27 | O=c1cc(N2CCOCC2)oc2cc(C#Cc3ccccc3)ccc12 | 92
28 | COc1cccc2c(=O)cc(N3CCOCC3)oc12 | 20
29 | COc1cc(-c2cccc(Cl)c2)c2oc(N3CCOCC3)cc(=O)c2c1 | 87
30 | Cc1c(OCc2cccnc2)ccc2c(=O)cc(N3CCOCC3)oc12 | 35
31 | O=c1cc(N2CCOCC2)oc2c(-c3ccc(Oc4ccccc4)cc3)cccc12 | 75
32 | O=c1cc(N2CCOCC2)oc2cc(OCc3ccccc3)ccc12 | 12
33 | COc1ccc2oc(N3CCOCC3)cc(=O)c2c1 | 38
34 | COc1cc(-c2ccc(Cl)cc2)c2oc(N3CCOCC3)cc(=O)c2c1 | 67
